Results collected from several papers.
Each line is one published result; the experiments were not run side by side.
Target: Serine/threonine-protein kinase pim-2 (PIM2, Homo sapiens, UniProt Q9P1W9)

Cc1c(NC(=O)c2cc(C(N)=O)nc3cc(F)ccc23)c(C(F)(F)F)nn1Cc1ccc(C(C)(C)C)cc1 — remaining binding (cell-free assay; competition with immobilised ligand; 1 µM): 100%
Cc1cnn2ncc(-c3ccnc(N(C)C)n3)c2c1 — remaining binding (binding; 1 µM): 84%
O=C(c1ccc(Nc2ncc(Cl)c(-c3ccc(Cl)s3)n2)cc1)N1CCC(N2CCCC2)CC1 — remaining binding (binding; competition with immobilised ligand; 1 µM): 100%
CN([C@@H]1CCc2c(CC(=O)O)c3ccccc3n2C1)S(=O)(=O)c1ccc(F)cc1 — remaining binding (cell-free assay; competition with immobilised ligand; 1 µM): 100%
N[C@H]1CCN(c2nccc(-c3cnn4ncccc34)n2)C1 — remaining binding (binding; 1 µM): 98%
CCCOc1ccc([C@@H]2[C@@H](C(=O)O)[C@H](c3ccc4c(c3)OCO4)CN2CC(=O)Nc2c(CC)cccc2CC)cc1 — remaining binding (cell-free assay; competition with immobilised ligand; 1 µM): 99%
COc1ccnn2ncc(-c3ccnc(N(C)C)n3)c12 — remaining binding (binding; 1 µM): 100%
O=C(N[C@H]1CCCCC/C=C\C2C[C@@]2(C(=O)O)NC(=O)[C@@H]2C[C@@H](Oc3ccncc3)CN2C1=O)OC1CCCC1 (stereo partly drawn) — remaining binding (binding; competition with immobilised ligand; 1 µM): 100%
CC(C)(C)c1ccc(-c2nc(CBr)nn2-c2cccc(O)c2)cc1 — remaining binding (cell-free assay; competition with immobilised ligand; 10 µM): 81%
CNC(=O)[C@@H]1CC[C@@H](n2c(-c3ccc4cnccc4c3)nc3ccc(C(=O)NCc4cccc(C(N)=O)c4)cc32)C1 — remaining binding (binding; competition with immobilised ligand; 1 µM): 93%
c1cncc(-c2cccc(Nc3nccc(NC4CCCCC4)n3)c2)c1 — remaining binding (binding; competition with immobilised ligand; 10 µM): 45%
O=C(Nc1c[nH]nc1C(=O)NC1CCNCC1)c1cc(F)cc(F)c1 — remaining binding (binding; competition with immobilised ligand; 1 µM): 96%
C=CC(=O)N1CCC(C(=O)NCC(=O)N2CCN(c3nc(-c4cnc(N)nc4C(F)F)nc(N4CCOCC4)n3)CC2)CC1 — remaining binding (binding; competition with immobilised ligand; 1 µM): 82%
CSc1cccnc1N1CCN(Cc2nc3ccccc3[nH]2)CC1 — remaining binding (cell-free assay; competition with immobilised ligand; 1 µM): 96%
CN(c1nccc(-c2cnn3ncccc23)n1)C1CC1 — remaining binding (binding; 1 µM): 100%
O=C(c1ccc(Nc2nccc(-c3cc4ccccc4s3)n2)cc1)N1CCC(N2CCCC2)CC1 — remaining binding (binding; competition with immobilised ligand; 1 µM): 100%
N#Cc1ccccc1CSc1nnc2c(n1)[nH]c1ccccc12 — remaining binding (binding; competition with immobilised ligand; 10 µM): 75%
FC(F)(F)Oc1cccc(-c2cnc3ccc(-c4ccncc4)nn23)c1 — remaining binding (cell-free assay; competition with immobilised ligand; 5 µM): 45%
C[C@H](c1cccc(C#N)c1)n1cc(Cl)cc(C(N)=O)c1=N — remaining binding (cell-free assay; competition with immobilised ligand; 1 µM): 100%
C[C@H]1CCN(c2nccc(-c3cnn4ncccc34)n2)C1 — remaining binding (binding; 1 µM): 81%
C[C@@H]1CN(c2ccc3ncc(-c4ccc5[nH]nc(C6CC6)c5c4)n3n2)C[C@H](C)O1 — remaining binding (binding; competition with immobilised ligand; 50 nM): 92%
O=C(NCCCN1CCOCC1)c1ccc(Nc2ncc(Cl)c(-c3ccc(Cl)s3)n2)cc1 — remaining binding (binding; competition with immobilised ligand; 1 µM): 100%
O=C(Nc1cccnn1)N1CCC(=Cc2cccc(Oc3ccc(C(F)(F)F)cn3)c2)CC1 — remaining binding (cell-free assay; competition with immobilised ligand; 1 µM): 97%
CN(C)c1nccc(-c2cnn3ncccc23)n1 — remaining binding (binding; 1 µM): 78%
